# Screening data from PubChem.
# TDP2 inh: blocks human TDP2 phosphodiesterase activity; O95551; recombinant TDP2, T5PNP hydrolysis, p-nitrophenol absorbance 415 nm; inhibition, % at 12.8 µM; actives 0.34% (n = 370,000); AID 720702;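 active = inhibition above the mean of all tested compounds plus 3 SD, set per campaign, cut at about 25% in these data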;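 also: 0% = DMSO with enzyme and 100% = buffer with substrate but no TDP2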
#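 System: recombinant human TDP2 / Amount: 120 nM TDP2 per well / Also added: 5 mM T5PNP chromogenic substrate / Doses: 12.8 µM single point, 1% DMSO / Incubation: 2 h at 37 °C / Detection: p-Nitrophenol epi absorbance / Evaluation: % inhibition relative to enzyme-containing and enzyme-free wells / Repeats: singlicate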
# MBD2 inh: MBD2-methylated oligo binding inhibition; Q9UBB5; TR-FRET, MBD2 binding to methylated oligonucleotide; inhibition, % at 4.4 µM; actives 0.31% (n = 370,000); in the data active = inhibition above about 13%
# Target sequence (Q9UBB5 whole entry, looked up): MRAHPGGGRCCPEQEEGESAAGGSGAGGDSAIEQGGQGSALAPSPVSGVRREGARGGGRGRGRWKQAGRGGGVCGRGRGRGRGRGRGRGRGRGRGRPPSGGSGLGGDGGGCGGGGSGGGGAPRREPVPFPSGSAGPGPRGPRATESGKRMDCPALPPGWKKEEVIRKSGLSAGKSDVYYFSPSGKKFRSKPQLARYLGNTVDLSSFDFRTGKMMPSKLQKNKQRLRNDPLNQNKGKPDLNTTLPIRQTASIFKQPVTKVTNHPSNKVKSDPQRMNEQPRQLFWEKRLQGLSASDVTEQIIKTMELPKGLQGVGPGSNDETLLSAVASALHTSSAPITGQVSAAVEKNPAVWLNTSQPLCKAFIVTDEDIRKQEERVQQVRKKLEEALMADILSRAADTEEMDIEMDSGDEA
# Rin1-Abl PPI inh: human Rin1-Abl interaction inhibition. inhibition, % at 7.35 µM. actives 0.4% (n = 360,000). AID 588664. TR-FRET Rin1/Abl binding, biochemical; in the data active = inhibition above about 5%, passing the limit was not always enough
# LEDGF integ inh: blocks HIV-1 LEDGF/p75-dependent DNA integration; inhibition, % at 3.7 µM; TR-FRET IN-LEDGF/p75 DNA integration, Eu/Cy5; actives 0.64% (n = 370,000);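 active = inhibition above the screen-wide mean plus 3 SD, cut at about 13% in these data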;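 also: signal is the Cy5 over europium emission ratio at 671 and 618 nm; 0% = plate median of compound wells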
# UHRF1 MBD2 ctr: blocks human UHRF1 binding to methylated DNA. Q96T88. UHRF1 binding to methylated oligo, TR-FRET. inhibition, % at 4.4 µM. actives 0.75% (n = 370,000). AID 687016; in the data active = inhibition above about 21%;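 also: UHRF1 SRA domain binding a hemimethylated CpG hairpin DNA probe; 0% = median of test compound wells and 100% = reference inhibitor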
# The depositor's hits bear a star; nt = no result given. Compounds with a hit are over-represented: about 1.9% of the library has one in this group of screens.
SMILES,TDP2 inh,MBD2 inh,Rin1-Abl PPI inh,LEDGF integ inh,UHRF1 MBD2 ctr
CCN(CCn1cccn1)C(=O)c1cc(COc2ccc(F)c(F)c2)on1,-13.6,0.8,-0.8,-0.8,0.5
COc1ccc(NC(=O)CSc2nc3[nH]ncc3c(=O)n2-c2ccccc2C)cc1OC,7.4,0.5,1.4,1.4,-1.0
CC1(C)CC(=O)N(CC(=O)N2CCN(Cc3ccc4c(c3)OCO4)CC2)c2ccccc2S1(=O)=O,5.7,2.1,nt,-2.0,1.4
Cc1cccc(NC(=O)C2CCN(c3nnc(-n4cccc4)s3)CC2)c1C,-8.1,3.8,nt,3.7,0.7
O=C(CCC(=O)c1ccc(Cl)cc1)OCn1nnc2ccccc2c1=O,-0.8,-2.3,0.9,2.2,55.8*
CCOC(=O)c1sc(Nc2ccccc2Cl)nc1C,-13.2,5.4,-1.9,6.3,26.6*
COCCCNc1nc2ccccc2nc1NS(=O)(=O)c1ccc(OC)cc1,3.4,4.0,-4.6,-1.2,2.3
CN(Cc1ccc(Cl)c(Cl)c1)C(=O)C1CSC2(C)CCC(=O)N12 (configuration not stated),-4.9,0.4,-0.2,1.7,28.2*
CCN(C(=O)COC(=O)/C=C/c1cnc2ccccc2n1)c1ccccc1,-3.6,-0.9,1.5,-4.0,25.7*
O=c1cc(-c2ccc(C3CCCCC3)cc2)[nH][nH]1,3.4,-2.7,4.2,2.0,-2.5
Cc1cccc2nc(CSc3nc4ccccc4[nH]3)cn12,9.8,1.4,0.7,-4.2,-0.4
COc1cc(C2C(C#N)=C(N)OC3=C2C(=O)CCC3)c([N+](=O)[O-])cc1OC (configuration not stated),6.5,2.7,-1.5,13.4*,-4.3
COc1ccc(OCc2cc(C(=O)NC(C)Cc3ccccn3)no2)c(Cl)c1 (configuration not stated),-13.2,-5.9,-1.3,2.0,-1.6
C=CCN1[C@@H](C)[C@H](c2ccccc2)Oc2cccc(NCCc3ccccc3)c2S1(=O)=O,0.4,8.0,nt,6.6,9.4
COc1ccc(NC(=S)N2CCC(NC(=O)c3ccc(F)cc3)CC2)cc1,3.7,-2.1,0.2,3.8,3.2
Cc1cccc(C)c1NC(=O)C(c1ccccc1)N1CCN(C/C=C/c2ccccc2)CC1 (configuration not stated),-18.1,-5.0,1.6,5.8,1.1
Cc1ccc(N2CC(C(=O)OCC(=O)Nc3cccc(Cl)c3C)CC2=O)cc1 (configuration not stated),9.8,4.6,3.0,-1.5,89.8*
COC(=O)c1ccc2nc(-c3ccc(Cl)cc3)c(Cc3ccc(OC)cc3C)n2c1,6.2,10.4,nt,1.0,24.9*
COC(=O)c1ccc(C(c2c(C)[nH][nH]c2=O)c2c(C)[nH][nH]c2=O)cc1,-4.8,-5.5,2.6,2.6,-5.9
CCOC(=O)[C@]12CCCCC/C=C\1N(Cc1ccc(OC)cc1)C(=O)[C@H]2CC(=O)NCC12CC3CC(CC(C3)C1)C2,14.8,0.2,nt,-2.4,-2.2
CCCC1CCC2(CC1)CCC2OC(=O)Nc1ccc2c(c1)OCO2 (configuration not stated),-1.5,-0.1,nt,-0.2,-0.8
Cc1cc(C)c(O)c(NC(=S)NC(=O)Cc2ccccc2)c1,-3.5,1.2,-0.1,1.2,1.4
CCCCN(C(=O)c1cccc(C)c1)c1c(N)n(CCC)c(=O)[nH]c1=O,-2.0,-5.4,4.0,-0.9,2.2
CC(C)CCn1nnnc1C(c1ccc(F)cc1)N1CCC(C(N)=O)CC1 (configuration not stated),12.5,7.2,0.4,3.3,21.7*
CCc1cc(Cn2nc(-c3ccccc3)cc2C(=O)O)on1,-5.7,2.7,0.8,1.2,79.6*
c1ccc(COc2ccc(OCCCNC3CCCC3)cc2)cc1,-12.7,9.5,2.8,7.9,30.6*
Cc1ccc2cc(CN(CC3CCCO3)S(=O)(=O)c3ccccc3)c3nnnn3c2c1 (configuration not stated),-2.5,-6.4,2.9,-2.3,20.8*
CCC(C)NC(=O)c1cc2c(=O)n(CC)c3ccccc3c2s1 (configuration not stated),0.7,1.8,-4.9,-2.4,-2.3
O=C(Nc1ccccc1F)c1ccn[nH]1,-4.4,2.5,1.5,-1.6,74.9*
CNC1=C(N(C(C)=O)c2ccc(Br)cc2)C(=O)c2ccccc2C1=O,52.7*,-19.8,-8.3,23.4*,0.3
